# Reference: ChEMBL document CHEMBL4130549, “Synthesis and bioactivities study of new antibacterial peptide mimics: The dialkyl cationic amphiphiles” (Eur J Med Chem, 2018)
# Active and inactive are the calls of the source. The calls are words filed in the database; no cut-off is given here.
# How the values were obtained:
# Escherichia coli [1] = experiment: Antibacterial activity against Escherichia coli ATCC 25922 after 16 to 20 hrs by broth microdilution method; assay type: functional
# Summary of the method: (§1)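 Broth microdilution per CLSI in cation-adjusted Mueller-Hinton broth; 4-6 h cultures (~10⁸ CFU/mL) diluted to ~10⁶ CFU/mL and mixed 1:1 with twofold dilutions of water-dissolved compound (256 to 0.5 µg/mL). Incubated 16-20 h at 37 °C; MIC read visually. Each concentration run in duplicate, whole experiment repeated at least twice. MRSA, KPC and NDM-1 strains were clinical isolates.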
# Staphylococcus aureus [2] = experiment: Antibacterial activity against methicillin-resistant Staphylococcus aureus after 16 to 20 hrs by broth microdilution method; assay type: functional
# Summary of the method: (§2)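 CLSI broth microdilution in cation-adjusted Mueller-Hinton broth. A 4-6 h culture was diluted to about 10⁶ CFU/mL and mixed 1:1 with twofold compound dilutions (256–0.5 µg/mL before mixing) prepared from aqueous stocks. Plates were incubated at 37 °C for 16-20 h. Each concentration was tested in duplicate, and the experiment was repeated at least twice.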
# Enterobacteriaceae [3] = experiment: Antibacterial activity against NDM-1-producing Enterobacteriaceae after 16 to 20 hrs by broth microdilution method; assay type: functional; summary of the method: as §1
# [4] = Hemolytic activity in sheep RBC after 1 hr; assay type: ADME, cell-based, Ovis aries, Erythrocyte; conditions: sheep red blood cells (erythrocytes)
# Summary of the method: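 Sheep RBCs suspended at 5% in PBS; 150 µL added to 50 µL compound dilutions (5120 to 10 µg/mL series). Incubated 1 h at 37 °C, then centrifuged; supernatant absorbance read at 540 nm. Lysis (%) = (A−A0)/(Atotal−A0)×100, with untreated 5% RBC as A0 and 0.1% Triton X-100 as total.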
# Staphylococcus aureus [5] = experiment: Antibacterial activity against methicillin-resistant Staphylococcus aureus isolate M2 after 16 to 20 hrs by broth microdilution method; assay type: functional; summary of the method: as §2
# Staphylococcus aureus [6] = experiment: Antibacterial activity against methicillin-resistant Staphylococcus aureus isolate M3 after 16 to 20 hrs by broth microdilution method; assay type: functional; summary of the method: as §2
# Staphylococcus aureus [7] = experiment: Antibacterial activity against methicillin-resistant Staphylococcus aureus isolate M9 after 16 to 20 hrs by broth microdilution method; assay type: functional; summary of the method: as §2
# Staphylococcus aureus [8] = experiment: Antibacterial activity against methicillin-resistant Staphylococcus aureus isolate M10 after 16 to 20 hrs by broth microdilution method; assay type: functional; summary of the method: as §2
# Klebsiella pneumoniae = experiment: Antibacterial activity against carbapenemase-producing Klebsiella pneumoniae isolate K3 after 16 to 20 hrs by broth microdilution method; assay type: functional; summary of the method: as §1
# Enterobacteriaceae [9] = experiment: Antibacterial activity against NDM-1-producing Enterobacteriaceae isolate N1 after 16 to 20 hrs by broth microdilution method; assay type: functional; summary of the method: as §1
# Staphylococcus aureus [10] = experiment: Bactericidal activity against methicillin-resistant Staphylococcus aureus after 20 to 24 hrs in presence of 50% serum by broth microdilution method; assay type: functional, organism-based
# Summary of the method: (§3)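 MRSA at 10⁵ CFU/mL in 50% Mueller-Hinton broth plus 50% sheep serum, plasma or defibrinated whole blood. Serum and plasma were separated by centrifugation at 3,500 rpm for 10 min. Aqueous compound dilutions (512–4 µg/mL before mixing) were combined 1:3 with the suspension and incubated 20-24 h at 37 °C. Wells were plated on Mueller-Hinton agar for a further 20-24 h; MBC was taken as no colonies.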
# Staphylococcus aureus [11] = experiment: Bactericidal activity against methicillin-resistant Staphylococcus aureus after 20 to 24 hrs in presence of 50% plasma by broth microdilution method; assay type: functional, organism-based; summary of the method: as §3
# Staphylococcus aureus [12] = experiment: Bactericidal activity against methicillin-resistant Staphylococcus aureus after 20 to 24 hrs in presence of 50% blood by broth microdilution method; assay type: functional, organism-based; summary of the method: as §3
# Staphylococcus aureus [13] = experiment: Ratio of MBC for methicillin-resistant Staphylococcus aureus in presence of 50% blood to MBC for methicillin-resistant Staphylococcus aureus; assay type: functional; summary of the method: as §3
# Staphylococcus aureus [14] = experiment: Induction of inner membrane permeabilization in Staphylococcus aureus ATCC 29213 at 20 ug/ml measured every 2 mins for 12 mins by propidium iodide staining based fluorescence assay; assay type: functional, organism-based
# Summary of the method: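 Mid-log cells (~10^8 CFU/mL) pre-incubated with propidium iodide (10 µM, 50 µL), 30 min for S. aureus and 40 min for E. coli. Fluorescence (ex 535/em 617 nm) read for 8 min, then compound added to 20 µg/mL final and monitored every 2 min for 12 min. Water-treated control.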
# Escherichia coli [15] = experiment: Induction of outer membrane permeabilization in Escherichia coli ATCC 25922 at 20 ug/ml measured every 2 mins for 12 mins by NPN staining based fluorescence assay; assay type: functional, organism-based
# Summary of the method: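 Mid-log E. coli (~10^8 CFU/mL) in black plates pre-incubated about 40 min with NPN (10 µM, 50 µL). Baseline read 8 min (ex 350/em 420 nm), then compound added to 20 µg/mL final and fluorescence followed every 2 min for 12 min. Water-treated control.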
# HeLa [16] = experiment: Cytotoxicity against human HeLa cells assessed as altered morphology at 1 to 2 times MIC after 24 hrs by optical microscopic method; assay type: cell-based
# Summary of the method: (§4)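 HeLa cells kept in DMEM with 10% FBS at 37 °C and 5% CO2, seeded in 12-well plates and left to adhere overnight. Cells then exposed 24 h to 1, 2, 4, 8 and 16 µg/mL, with 0.1% Triton X-100 as positive control and untreated wells as negative control. Cells washed with PBS, imaged for morphology, and stained 15 min at 37 °C with 2 µM calcein AM plus 4.5 µM PI for live/dead fluorescence.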
# HeLa [17] = experiment: Cytotoxicity against human HeLa cells at 1 to 2 times MIC after 24 hrs by calcein AM/propidium iodide staining based fluorescence microscopic method; assay type: cell-based; summary of the method: as §4
# Staphylococcus aureus [18] = experiment: Antibiofilm activity against Staphylococcus aureus ATCC 29213 assessed as bacterial cell viability in biofilm at 16 ug/ml after 24 hrs (reference value: 21.9 log10CFU/ml); assay type: functional
# Summary of the method: (§5)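 Mid-log cells at ~10⁵ CFU/mL grown stationary in 96-well plates (S. aureus in MHB for 24 h; E. coli in M9 with 0.02% casamino acids and 0.5% glycerol for 72 h). After washing, biofilms exposed 24 h at 37 °C to 2-128 µg/mL; detached with trypsin-EDTA, serially plated, viability given as log10 CFU/well against an untreated control.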
# Staphylococcus aureus [19] = experiment: Antibiofilm activity against Staphylococcus aureus ATCC 29213 assessed as bacterial cell viability in biofilm at 32 ug/ml after 24 hrs (reference value: 21.9 log10CFU/ml); assay type: functional; summary of the method: as §5
# Staphylococcus aureus [20] = experiment: Antibiofilm activity against Staphylococcus aureus ATCC 29213 assessed as bacterial cell viability in biofilm at 128 ug/ml after 24 hrs (reference value: 21.9 log10CFU/ml); assay type: functional; summary of the method: as §5
# Escherichia coli [21] = experiment: Antibiofilm activity against Escherichia coli ATCC 25922 after 24 hrs by crystal violet staining method; assay type: functional
# Summary of the method: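 MBIC: twofold dilutions in MHB inoculated with 1:1000-diluted exponential-phase culture (10⁸ CFU/mL), 24 h at 37 °C. Wells rinsed, stained 10 min with 0.1% crystal violet, dye dissolved in ethanol, OD540 read; MBIC80 taken from dose–response versus untreated wells.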
# Staphylococcus aureus [22] = experiment: Ratio of MBEC to MIC for Staphylococcus aureus ATCC 29213; assay type: functional
# Summary of the method: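 For MBEC, biofilms grown 24 h at 37 °C from a 1:1000 dilution of exponential-phase culture, washed, exposed 24 h to two-fold compound dilutions in fresh medium, then recovered 24 h in medium alone; MBEC is the lowest concentration with no turbidity. MIC by CLSI broth microdilution in cation-adjusted MHB, ~10^6 CFU/mL inoculum, 37 °C, 16–20 h.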
Compound,MIC (Escherichia coli [1]) [µg/mL],MIC (Staphylococcus aureus [2]) [µg/mL],MIC (Enterobacteriaceae [3]) [µg/mL],HC50 at 1 h [4] [µg/mL],MIC (Staphylococcus aureus [5]) [µg/mL],MIC (Staphylococcus aureus [6]) [µg/mL],MIC (Staphylococcus aureus [7]) [µg/mL],MIC (Staphylococcus aureus [8]) [µg/mL],MIC (Klebsiella pneumoniae) [µg/mL],MIC (Enterobacteriaceae [9]) [µg/mL],Activity (Staphylococcus aureus [10]),Activity (Staphylococcus aureus [11]),Activity (Staphylococcus aureus [12]),Ratio (Staphylococcus aureus [13]),Activity (Staphylococcus aureus [14]),Activity (Escherichia coli [15]),Activity (HeLa [16]),Activity (HeLa [17]),also measured
CCCCCCCCN(CCCCCCCC)C(=O)[C@@H](N)CCCCN.Cl.Cl,2,0.5,4,225,1,1,1,0.5,2,8,Active,Active,inactive,8 - 16,Active,Active,–,–,–
CCCCCCCCCCN(CCCCCCCCCC)C(=O)[C@@H](N)CCCN=C(N)N.Cl.Cl.Cl,8,2,4,87,1,2,2,2,4,4,Active,Active,inactive,8 - 16,Active,Active,–,–,–
CCCCCCCCN(CCCCCCCC)C(=O)[C@@H](N)CCCN=C(N)N.Cl.Cl.Cl,2,0.5,4,124,1,0.5,1,0.5,4,8,Active,Active,inactive,8 - 16,Active,Active,–,–,–
CCCCCCCCCN(CCCCCCCCC)C(=O)[C@@H](N)CCCN=C(N)N.Cl.Cl.Cl,2,2,4,119,1,1,2,2,4,4,Active,Active,inactive,8 - 16,Active,Active,Non-Toxic,Non-Toxic,–
CCCCCCCCCCN(CCCCCCCCCC)C(=O)[C@@H](N)CCCCN.Cl.Cl,2,1,4,98,1,2,1,1,4,4,Active,Active,inactive,8 - 16,Active,Active,–,–,–
CCCCCCCCCN(CCCCCCCCC)C(=O)[C@@H](N)CCCCN.Cl.Cl,2,0.5,2,133,1,1,1,0.5,2,2,Active,Active,inactive,8 - 16,Active,Active,Non-Toxic,Non-Toxic,Activity (Staphylococcus aureus [18]): 11.5 log10CFU; Activity (Staphylococcus aureus [19]): 9.9 log10CFU; Activity (Staphylococcus aureus [20]): 7.6 log10CFU; MBIC80 (Escherichia coli [21]): 53.9 µg/mL; MBIC90 (Escherichia coli [21]): 73.6 µg/mL; Ratio (Staphylococcus aureus [22]): 64
